Assay results reported in PMC6209313 (Molecular Pharmaceutics, 2018).
≈ marks a conversion by molar mass, not a printed value. Like-named read-outs stand apart in the source and are kept apart here.

Key:
[1] = cited from earlier work; for solid form of precipitate during dispersion: dispersion (dilution in bile) ref 13; for solid form of precipitate during digestion: in vitro digestion of LBFs ref 11-17; for solid form of precipitate in vitro and in vivo: drug loaded into LBFs ref 41
[2] = Drug solubility in lipolysis medium; assay type: physicochemical; settings: for solubility fold-increase between dispersion and digestion media: IIIA-LC; for solubility at 24 h: dispersion medium of blank (placebo) LBF lipolysis, all LBFs, pH 6.5
Method in brief: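 Placebo LBF digested in pH 6.5 buffer (2 mM Tris-maleate, 1.4 mM CaCl2·2H2O, 150 mM NaCl, FaSSIF 3.0 mM taurocholate/0.75 mM lecithin), 37 °C, porcine pancreatin. Media sampled at 10 min dispersion and 60 min digestion, lipase inhibited with 4-bromophenyl boronic acid, centrifuged. Supernatant shaken with excess crystalline drug at 37 °C, pH readjusted to 6.5. HPLC at 5 h and 24 h; value is mean of 24 h triplicates.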

[3] = Acid/base/neutral class and ionization at the pH of lipolysis; assay type: physicochemical; settings: pH 6.5
Dose number = assay type: physicochemical; settings: for Do value: 80% loading, lipid-rich LBFs after digestion, maximum-value of 0.5 observed; for Do 80%: 80% of maximum drug load, 45 mL digestion medium; for lipolysis Do: applied drug load during in vitro lipolysis
[4] = Maximum drug loading capacity; assay type: physicochemical; settings: 37 °C, mean (sd)
[5] = Solid state characterization of drug precipitate; assay type: physicochemical; settings: IIIB-MC, 60 min of digestion, PLM and Raman
Method in brief: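 Drug-loaded IIIB-MC (1.25 g in 45 mL medium, pH-stat 6.5, 37 °C) digested with pancreatin. The pellet at 60 min was imaged immediately by crossed-polarizer light microscopy. Raman used 785 nm at 400 mW over 100–1890 cm–1, with SNV baseline correction and blank-pellet background correction. References were crystalline drug, blank and drug-spiked blank pellets, and melt-quenched amorphous drug.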

[6] = In vitro lipolysis of drug-loaded IIIB-MC, quantification of precipitated drug; assay type: physicochemical; settings: for degree of precipitated drug: 60 min of digestion; for precipitation during lipolysis at 80% loading: data not shown

Compound	Do 80% (Dose number; IIIA-LC)	Do 80% (Dose number; IIIB-MC)	Do 80% (Dose number; IV)	maximum drug loading capacity (loading) ([4]; IIIA-LC)	maximum drug loading capacity (loading) ([4]; IIIB-MC)	maximum drug loading capacity (loading) ([4]; IV)	solid form of precipitated drug in the pellet [5]	solid form of precipitate during digestion [1]	also measured
COc1ccccc1OCCNCC(O)COc1cccc2[nH]c3ccccc3c12 (stereo not shown) [Carvedilol]								amorphous form	solid form of precipitate during dispersion [1]: crystalline form
C#C[C@]1(O)CC[C@H]2[C@@H]3CCC4=Cc5oncc5C[C@]4(C)[C@H]3CC[C@@]21C [Danazol]	4.9	9.5	13.5	16.4 (0.7) mg/g	38.8 (1.4) mg/g	50.1 (1.2) mg/g	crystalline form	crystalline form	lipolysis Do (Dose number; IIIB-MC): 4.8; solid form of precipitate in previous in vitro lipolysis studies [1]: crystalline form; solid form of precipitate in vitro and in vivo [1]: crystalline form
CC(C)OC(=O)C(C)(C)Oc1ccc(C(=O)c2ccc(Cl)cc2)cc1 [Fenofibrate]								crystalline form	solid form of precipitate in vitro and in vivo [1]: crystalline form
CCOC(=O)N1CCC(=C2c3ccc(Cl)cc3CCc3cccnc32)CC1 [Loratidine]								crystalline form	solid form of precipitate during dispersion [1]: crystalline form
CCC(C)(C)C(=O)O[C@H]1C[C@@H](C)C=C2C=C[C@H](C)[C@H](CC[C@@H]3C[C@@H](O)CC(=O)O3)[C@H]21 [Simvastatin]								amorphous form	
Cc1c(Cl)cccc1Nc1ccccc1C(=O)O [Tolfenamic acid]								crystalline form	

The next lines start with results.

Do 80% (Dose number; IIIA-LC)	Do 80% (Dose number; IIIB-MC)	Do 80% (Dose number; IV)	maximum drug loading capacity (loading) ([4]; IIIA-LC)	maximum drug loading capacity (loading) ([4]; IIIB-MC)	maximum drug loading capacity (loading) ([4]; IV)	solid form of precipitated drug in the pellet [5]	Compound	solid form of precipitate during digestion [1]	also measured
0.2	0.5	2.1	34.5 (3.2) mg/g	41.8 (0.7) mg/g	43.2 (1.7) mg/g		C(=C\c1ccccc1)/CN1CCN(C(c2ccccc2)c2ccccc2)CC1 [Cinnarizine]	amorphous character or in a molecular dispersion with digestion components	solubility fold-increase between dispersion and digestion media [2]: 6 fold; extent of ionization [3]: 90%; Do value (Dose number): ≤ 1; solid form of precipitated material ([1]; pH 4.0, 5.5, and 6.5 (ionized) ref 12): noncrystalline; solid form of precipitated material ([1]; pH 8.0 (unionized) ref 12): crystalline
6.8	9.1	11.1	75.4 (4.7) mg/g	176.2 (2.1) mg/g	218.0 (9.3) mg/g	crystalline and amorphous mixture	CCOC(=O)C1=C(C)NC(C)=C(C(=O)OC)C1c1cccc(Cl)c1Cl (stereo not shown) [Felodipine]		lipolysis Do (Dose number; IIIB-MC): 9.1
1.4	2.9	4.6				crystalline form	COC1=CC(=O)C[C@@H](C)[C@]12Oc1c(Cl)c(OC)cc(OC)c1C2=O [Griseofulvin]		degree of precipitated drug [6]: 11%; precipitation during lipolysis at 80% loading [6]: did not precipitate
0.0	0.1	0.4	3.9 (1.2) mg/g	17.7 (1.2) mg/g	21.5 (2.1) mg/g		O=C(CCCN1CCC(O)(c2ccc(Cl)cc2)CC1)c1ccc(F)cc1 [Haloperidol]		solubility fold-increase between dispersion and digestion media [2]: 11 fold; extent of ionization [3]: 99%; Do value (Dose number): ≤ 1
0.7	1.6	2.4	31.9 (1.1) mg/g	84.7 (3.5) mg/g	121.3 (4.2) mg/g	crystalline and amorphous mixture	COc1ccc2c(c1)c(CC(=O)O)c(C)n2C(=O)c1ccc(Cl)cc1 [Indomethacin]		solubility at 24 h [2]: 1500 to 1700 µg/mL (≈ 4.19 to 4.75 mM); degree of precipitated drug [6]: 2%; precipitation during lipolysis at 80% loading [6]: did not precipitate
0.2	0.5	1.4	9.7 (1.2) mg/g	23.0 (1.0) mg/g	29.9 (1.5) mg/g		CC(=O)N1CCN(c2ccc(OCC3COC(Cn4ccnc4)(c4ccc(Cl)cc4Cl)O3)cc2)CC1 (stereo not shown) [Ketoconazole]		solubility fold-increase between dispersion and digestion media [2]: 2 fold; extent of ionization [3]: 42%; Do value (Dose number): ≤ 1
14.5	54.6	55.8	13.6 (0.4) mg/g	50.9 (1.6) mg/g	80.7 (4.5) mg/g	hydrate form	O=C(Nc1ccc([N+](=O)[O-])cc1Cl)c1cc(Cl)ccc1O [Niclosamide]		solubility at 24 h [2]: < 80 µg/mL; lipolysis Do (Dose number; IIIB-MC): 11.1
